Hit rate of the full screen: of about 360,000 compounds, about 1,400 (0.39%) were called active. The list comes from a sample in which actives are over-represented; it also holds similar structures and randomly drawn compounds. Values without a mark were called inactive.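 The calls were made as follows: active = pattern-corrected inhibition above about 35%, with an unprinted fluorescence ratio check between 0.5 and 1.5 (limit read from the data, passing the limit was not always enough); inactive = the rest.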

For orientation: inhibition means the drop in the measured response relative to a control, in per cent.

Sequence of COP9 signalosome complex subunit 5 (Homo sapiens) (Q92905 whole entry, looked up, one chain of several): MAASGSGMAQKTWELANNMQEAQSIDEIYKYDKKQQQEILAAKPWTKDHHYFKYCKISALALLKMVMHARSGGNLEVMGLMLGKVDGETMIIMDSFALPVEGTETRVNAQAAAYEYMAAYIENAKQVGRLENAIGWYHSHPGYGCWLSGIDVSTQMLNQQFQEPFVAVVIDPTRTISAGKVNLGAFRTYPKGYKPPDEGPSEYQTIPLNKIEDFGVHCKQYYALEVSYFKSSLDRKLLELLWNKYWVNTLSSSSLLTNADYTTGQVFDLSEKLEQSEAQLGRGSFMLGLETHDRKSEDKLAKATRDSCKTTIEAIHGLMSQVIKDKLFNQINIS

The target of the test is COP9 signalosome complex subunit 5 (Homo sapiens) (UniProt Q92905). As to the kind of experiment: inhibitors of CSN-mediated cullin deneddylation, primary screen, biochemical, fluorescence polarization, uHTS (AID 651999).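 Also: 0% = enzyme with substrate and 100% = substrate without enzyme.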 Particulars: Purified CSN, SCF-Nedd8-OG deneddylation, at 12.5 µM, hits give high values. The procedure, abridged:
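Test system: purified human Csn5 enzyme expressed in HEK293T cells. Amount: 0.24 nM enzyme. Reagent: SCFSkp2-Nedd8OG substrate at 10 nM final. Schedule: 90 min incubation of compound, enzyme and substrate at room temperature. Detection: fluorescence polarization. Read-out: % inhibition of substrate cleavage by Csn5.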
With `CN(C(=O)COc1nnc(-c2cccs2)c(-c2cccs2)n1)c1ccccc1`, the inhibition is 4.69%.

On to `FC(F)(F)c1ccccc1Cc1c(-c2ccccc2)nc2c3ccccc3ccn12`, for which the inhibition is 3.57%.

For the compound `CC1(C)C2CCC1(CS(=O)(=O)NCCc1c[nH]c3ccccc13)C(=O)C2` (configuration not stated), the inhibition is -3.93%.

For `CCSc1nc(C)c(CCOc2cccc(C)c2)c(=O)[nH]1`, the inhibition was -18.6%.

For `O=C(COC(=O)c1cc(=O)[nH]c2ccccc12)Nc1nc(-c2cccc(Br)c2)cs1`, the inhibition was 3.39%.

For `CCc1c(O)nc(SCC(=O)Nc2ccccc2)n(C(C)CC)c1=O` (configuration not stated), the inhibition was 2.98%.

Take `CSCc1ccc(C(=O)Nc2cc(C)cc(C)c2)cc1`: the inhibition was -3.14%.

`COc1cc(N2CCCC2)c(OC)cc1/C=C(/C#N)c1cccc(Br)c1`: the inhibition was 40.3% (active).

Take `O=C(CNC(=O)c1ccccc1F)c1ccc(Br)cc1`: the inhibition was 3.53%.

As for `C[C@H](CO)N1C[C@H](C)[C@@H](CN(C)C(=O)c2cnccn2)Oc2ncc(Br)cc2C1=O`, the inhibition is -0.87%.

As for `COc1ccc(C2=Nc3ccccc3NC(=O)C2N(C(=O)c2cc3ccccc3[nH]2)c2ccccc2)cc1` (configuration not stated), the inhibition is 1.01%.

Consider `COc1ccc2[nH]c3c(C)c4cc[n+](C)cc4c(C)c3c2c1`, for which the inhibition was 102% (active).

On to `Cc1ccc([C@H]2C[C@H](O)[C@@H](n3cc(COC(=O)c4ccccc4)nn3)CN2CC2CCCCC2)cc1`, for which the inhibition was -1.77%.

In the case of `O=C(COC(=O)C1CCCCC1)Nc1ccc([N+](=O)[O-])cc1`, the inhibition was -5.15%.

In the case of `Cc1cc(Br)cn2c(Cc3cccc(F)c3)c(-c3cccc(Br)c3)nc12`, the inhibition is 1.9%.

For the compound `CCN1/C(=C\c2ccc3ccccc3[n+]2CC)Sc2cc(C)ccc21`, the inhibition was 62.2% (active).

`CCC(C)Cn1c(O)cc2nn(-c3nc4ccccc4s3)c(=O)c-2c1C` (configuration not stated): the inhibition was 35.4% (active).

As for `Cc1ccc(OCCNC(=O)c2cccc(S(=O)(=O)N3CCN(Cc4ccccc4)CC3)c2)cc1`, the inhibition was -1.93%.

For the compound `O=c1c2ccccc2c(-c2ccccc2)nn1-c1ccccn1`, the inhibition is 0.93%.

As to `CCC(C)(C)n1nnnc1CN1CCN(c2nc3ccc(C)cc3cc2C#N)CC1`, the inhibition was 1.36%.

As to `CC(C)(C)c1ccc(C(=O)N2CCC(C(=O)N3CCCCC3)CC2)cc1`, the inhibition was -2.5%.

In the case of `C#CCOCCOCCOCCNc1nc(N2CCN(C(=O)CCCCCCCCCCNC(=O)Cn3cc(CCCCCN)nn3)CC2)nc(N2CCN(C(=O)CCCCCCCCCCNC(=O)[C@H](CO)n3cc(CCCSC)nn3)CC2)n1`, the inhibition is 89% (active).

For `CC1CC(C)CN(C(=O)CCNC(=O)Cn2cnc3ccccc3c2=O)C1` (configuration not stated), the inhibition is -0.46%.

For `CCCCC(c1nnnn1CS(=O)(=O)c1ccc(C)cc1)N1CCC(C(N)=O)CC1` (configuration not stated), the inhibition was -2.76%.

For the compound `COc1ccc2c(c1)c(=Cc1ccc(N(C)C)cc1)c1cc(-c3ccccc3)[n+](C)n12`, the inhibition was 61.6% (active).

As for `Cc1c(C(=O)NCCN2C(=O)S/C(=C\c3cccs3)C2=O)cccc1[N+](=O)[O-]`, the inhibition was -3.22%.

With `O=C(CN1C(=O)CCS(=O)(=O)c2ccccc21)NCc1ccc(F)cc1`, the inhibition was 2.38%.

As for `O=C(C1CCN(C2CCN(Cc3ccc4cc(F)ccc4n3)CC2)CC1)N1CCCC1`, the inhibition was 1%.

Consider `COc1cc(/C=C(\C#N)c2nc3ccccc3[nH]2)ccc1O`, for which the inhibition was 73.3% (active).

`O=C(NCc1ccccc1)C1=C[C@@H](c2ccc(C(F)(F)F)cc2)C[C@@H](OCc2ccc(CO)cc2)O1`: the inhibition was 4.14%.

Turning to `Cc1ccc2nc(-c3ccncc3)cc(C(=O)Nc3ccc(OC(F)F)cc3)c2c1`, the inhibition is 42% (active).

Turning to `CSCCC(NS(=O)(=O)c1ccc(C)cc1)C(=O)N(C)CC(=O)Nc1ccccc1Br` (configuration not stated), the inhibition is 1.95%.

Take `COc1ccc(CN2CN(C3CCCC3)CSC2=S)cc1`: the inhibition was -9.41%.

Take `CCCC(=O)n1nc(NCc2ccc(OC)cc2)nc1NCc1ccc(OC)cc1`: the inhibition is 0.03%.

For the compound `Cc1cccc(C)c1NC(=O)C1CCCN1C(=O)OC(C)(C)C` (configuration not stated), the inhibition was 1.38%.

On to `Cc1sc2ncnc(SCC(=O)NC3CCS(=O)(=O)C3)c2c1C` (configuration not stated), for which the inhibition was -1.73%.

As for `COc1ccc(N2CCN(C(=O)CNS(=O)(=O)c3ccc(C)c(C)c3)CC2)cc1`, the inhibition is -4.8%.

Regarding `Cc1cc(O)c(C(=O)/C=C/c2c(F)c(F)c(F)c(F)c2F)c(=O)o1`, the inhibition is 43.9% (active).

`Cc1ccc(NC(=O)COc2ccc(-n3ccnc3)cc2)cc1Cl`: the inhibition is 0%.

Take `COc1ccc(C(c2nnnn2C2CCCC2)N2CCN(C/C=C/c3ccccc3)CC2)cc1` (configuration not stated): the inhibition is -3.45%.

On to `O=C(NCC1CCCO1)/C(=C/c1ccc(Cl)cc1)NC(=O)c1ccccc1` (configuration not stated), for which the inhibition is -2.86%.

Take `CC(Oc1ccccc1)C(=O)Nc1oc(-c2ccco2)c(-c2ccco2)c1C#N` (configuration not stated): the inhibition is 38.5% (active).

Take `O=C(Nc1ccc(Br)cc1)c1cc(S(=O)(=O)Nc2ccccn2)ccc1Cl`: the inhibition is -4.77%.

Turning to `O=C(NCCCO)/C(=C\C=C\c1ccccc1)NC(=O)c1ccccc1Cl`, the inhibition was -3.06%.

For `COC(=O)c1ccc(CN2CCN(CCCc3ccccc3)C(CCO)C2)cc1` (configuration not stated), the inhibition is -2.91%.

In the case of `O=C1CC(c2c(F)cccc2Cl)C(n2cncn2)C(O)=C1C1NCCc2ccccc21` (configuration not stated), the inhibition is -3.94%.

For `COc1ccc(-n2c(SCC(=O)Nc3sc4c(c3C#N)CCCC4)nnc2-c2ccc(O)cc2)cc1`, the inhibition was 50.2% (active).

Take `O=C(Nc1ccc(N2CCN(C(=O)c3cccs3)CC2)cc1)c1cccnc1Cl`: the inhibition is -0.71%.

For `COc1ccc(CCc2nc(-c3cccs3)no2)cc1`, the inhibition was 1.58%.

Take `CC(=O)c1cc(NC(=O)c2ccccc2)c(=O)oc1/C=C/N(C)C`: the inhibition was 55.4% (active).

Regarding `CCn1c(SCC(=O)Nc2ccc(Br)cc2)nc2sc3c(c2c1=O)CCN(C)C3`, the inhibition is 3.55%.

Take `CC1(C2CC2)NC(=O)N(CC(=O)N2CCN(c3ccccc3F)CC2)C1=O` (configuration not stated): the inhibition was -0.85%.

Take `O=C(Nc1ccc(Cl)c(Cl)c1)c1ccccc1NC(=O)C1CC=CCC1C(=O)O` (configuration not stated): the inhibition is -4.09%.

Consider `COc1ccc(C2COC(=O)C2=N)c(NC(=O)c2ccccc2)c1` (configuration not stated), for which the inhibition was -4.82%.

As for `CC1(C)CC(=O)C2=C(C1)NCN(CCCN1CCOCC1)C2`, the inhibition is -5.59%.

On to `C#CCOCCOCCOCCNc1nc(N2CCN(C(=O)C([C@@H](C)O)n3cc([C@@H](N)CCCCN)nn3)CC2)nc(N2CCN(C(=O)[C@H](CCCCN)n3cc(CN)nn3)CC2)n1` (some centres not stated), for which the inhibition is 37% (active).

For the compound `CC(C)(C)C1C/C(=C/c2ccco2)C(=O)/C(=C/c2ccco2)C1` (configuration not stated), the inhibition was 41.2% (active).

Consider `Cc1cc(C)c(S(=O)(=O)NCC(c2ccc3c(c2)OCO3)N2CCOCC2)c(C)c1` (configuration not stated), for which the inhibition was 4.99%.

For the compound `CCCC/C=C/c1cccc2nncn12`, the inhibition was -1.69%.

As for `CNS(=O)(=O)c1ccc(N2CCCC2=O)c([N+](=O)[O-])c1`, the inhibition was -1.32%.

Turning to `CCOc1ccc(NS(=O)(=O)c2ccc(C)c(C(N)=O)c2)cc1`, the inhibition is 8.11%.

For the compound `COC1=C/C(=C/c2c(N)n3nc(CC(=O)N4CCOCC4)sc3nc2=O)C=CC1=O`, the inhibition is 16.1%.

`CCOC(=O)[C@]12CCCC=C1N(CCC1=CCCCC1)C(=O)[C@H](CC(=O)N1CCN(C(=O)c3ccco3)CC1)C2`: the inhibition was -3.01%.

In the case of `O=C(Nc1cccnc1)c1cc2cc(Br)ccc2oc1=O`, the inhibition was 5.43%.

For the compound `CCCCCCCC1(C)NC(=O)N(CC(=O)Nc2cc(C)on2)C1=O` (configuration not stated), the inhibition is -7.92%.

As for `O=C(NCc1cccs1)c1ccc(Br)o1`, the inhibition is -0.05%.

`CCOc1c(Br)cc(/C=C2\C(=O)N(CCC#N)N=C2C)cc1OC`: the inhibition is 2.79%.

`Cc1sc2ncnc(SCC(=O)Nc3ccc(CN4CCCC4)cc3)c2c1C`: the inhibition was 108% (active).

As for `Cc1cccc(OCC(=O)NCCNC(=O)c2cccnc2)c1`, the inhibition was 0.16%.

Take `O=C(CCN1C(=O)COc2ccccc21)NCCCN1CCN(c2ccc(F)cc2)CC1`: the inhibition was -4.53%.

Consider `COc1ccc(NC(=O)CC2SC(N3CCCCC3)=NC2=O)cc1OC` (configuration not stated), for which the inhibition was 0.22%.

For `O=C(COc1ccc([N+](=O)[O-])cc1)Nc1ccc(N2CCCC2)cc1`, the inhibition is 45.2% (active).

Consider `CCc1nc2c(=O)[nH]cnc2o1`, for which the inhibition is -0.47%.

Regarding `O=C(NCc1ccncc1)C(=O)NCc1ccco1`, the inhibition was -6.34%.

For `CCOc1ccc(/C=C(/NC(=O)c2ccccc2)C(=O)NCCC(=O)O)cc1`, the inhibition was -10.6%.

Turning to `CCC(C)N1C(=O)S/C(=C/c2ccc(Sc3nc4ccccc4[nH]3)o2)C1=O` (configuration not stated), the inhibition was 4.54%.

As to `Cc1nc([N+](=O)[O-])cn1CC(=O)Nc1ccc2c(c1)OCO2`, the inhibition was -0.35%.

Regarding `CC1COc2ccccc2N1S(=O)(=O)c1ccccc1` (configuration not stated), the inhibition is -12.8%.

As for `CC(C)Cn1c(N)c(C(=O)NCc2cccs2)c2nc3ccccc3nc21`, the inhibition was 36% (active).

For `CS(=O)(=O)c1ccc2c(c1)SC1=NC(=O)/C(=C/c3ccco3)C(=N)N12`, the inhibition was 58.8% (active).

For the compound `CCc1nc2ccc(C(=O)N(C)CCN(C)C)cn2c1N(CC)CCOC`, the inhibition is -0.82%.

Turning to `O=C(COc1ccc(S(=O)(=O)N2CCCCC2)cc1)NCc1ccccn1`, the inhibition is -4.23%.

In the case of `Cc1ccc(N=C2NC(=O)/C(=C/C=C/c3ccco3)S2)cc1C`, the inhibition was 51.9% (active).

Regarding `CC1CCCN(C(=O)Cn2c(=O)oc3cc(S(=O)(=O)N4CCCCC4C)ccc32)C1` (configuration not stated), the inhibition was -0.78%.

Take `CCC(C)NC(=O)N[C@@H](CCSC)C(=O)O` (some centres not stated): the inhibition was -1.26%.

On to `Cc1cccc(N2CCN(C(=O)/C=C/c3ccco3)CC2)c1C`, for which the inhibition was -6.8%.

As for `Cc1ccc(-c2nn(-c3ccccc3)cc2/C=C2\SC(=S)N(CCCCCC(=O)O)C2=O)o1`, the inhibition was 66.1% (active).

Source of the values: PubChem BioAssay AID651999 (Sanford-Burnham Center for Chemical Genomics, 2013).
